Reference: publication PMC3466779 (Biochemistry, 2012)
Several values for one entry are separate records, joined by “and”; a condition that tells them apart may be missing. Equal entries are not always repeated.

What was measured:
MtATP-PRT [1] = target: T1, MtATP-PRT (Mycobacterium tuberculosis, UniProt P9WMN1); assay: Steady-state kinetics: initial velocities of the forward reaction; type: biochemical
T1 sequence (P9WMN1 1-284): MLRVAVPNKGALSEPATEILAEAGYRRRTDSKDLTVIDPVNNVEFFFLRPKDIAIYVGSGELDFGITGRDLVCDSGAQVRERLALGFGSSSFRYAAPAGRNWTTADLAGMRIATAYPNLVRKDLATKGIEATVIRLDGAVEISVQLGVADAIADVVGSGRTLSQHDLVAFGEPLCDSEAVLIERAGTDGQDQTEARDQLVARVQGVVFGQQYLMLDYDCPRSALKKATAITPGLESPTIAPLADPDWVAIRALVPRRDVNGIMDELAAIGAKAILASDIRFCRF

[2] = target: Lactococcus lactis ATP-PRT; conditions: pH 8; cited from earlier work
MtATP-PRT [3] = target: T1, MtATP-PRT; assay: STD-NMR saturation transfer; type: binding; conditions: 0.6 mM L-histidine, 30 μM HisG, 25 °C
How it was run: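 STD 1H NMR was run at 14.4 T with 30 μM enzyme and 0.6 mM L-histidine in 50 mM sodium phosphate at each pH, 25 °C. Saturation times of 0.2–2.0 s in 0.2 s steps were recorded interleaved, with on-resonance protein presaturation at 0.8 ppm. A single off-resonance control used 2 s. Water was suppressed by excitation sculpting. Read-out was percent transfer per histidine proton.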

[4] = no reference given, cited from earlier work
MtATP-PRT [5] = target: T1, MtATP-PRT; assay: Pre-steady-state stopped-flow burst kinetics; type: biochemical
MtATP-PRT [6] = target: T1, MtATP-PRT; assay: Steady-state inhibition studies with L-histidine; type: biochemical; conditions: for Kii: 7 mM MgCl2, 200 mM KCl
MtATP-PRT [7] = target: T1, MtATP-PRT; assay: pH studies of L-histidine inhibition; type: biochemical; conditions: 0.8 mM PRPP fixed
MtATP-PRT [8] = target: T1, MtATP-PRT; assay: Gel filtration, solution oligomeric state; conditions: 20 mM Tris-HCl pH 8, 100 mM NaCl; 2 mM L-histidine, or ATP
How it was run: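 Recombinant enzyme was expressed in E. coli BL21(DE3)pLysS and Ni-NTA purified. It was injected at 0.1–10 mg/mL onto a Sephacryl S-200 column calibrated with molecular-weight standards. Elution was isocratic for 1.5 column volumes at 0.5 mL/min in 20 mM Tris-HCl pH 8, 100 mM NaCl, with or without 2 mM L-histidine. Apparent mass was read from elution position.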

For `O[C@@H](CS)[C@@H](O)CS` [DTT], the “effect of the thiol reducing agent on the time course” value (MtATP-PRT [1]; data not shown) was “did not alter the time course”.

In the case of `N[C@@H](Cc1c[nH]cn1)C(=O)O` [L-histidine], the Ki [2] is given as 81 µM, the “% saturation transfer to L-histidine protons, Cα-H” value (shortened to “% saturation transfer … Cα-H”) (MtATP-PRT [3]; pH 5.5) is given as 0% and the “% saturation transfer to L-histidine protons, Cβ-H2” value (from here on “% saturation transfer … Cβ-H2”) (MtATP-PRT [3]; pH 5.5) is given as 0%. The “% saturation transfer to L-histidine protons, Cδ2-H” value (from here on “% saturation transfer … Cδ2-H”) (MtATP-PRT [3]; pH 5.5) was 0%, the “% saturation transfer to L-histidine protons, Cε1-H” value (from here on “% saturation transfer … Cε1-H”) (MtATP-PRT [3]; pH 5.5) was 0% and the “% saturation transfer … Cα-H” value (MtATP-PRT [3]; pH 6.0) was 0%. For the same compound, the “% saturation transfer … Cβ-H2” value (MtATP-PRT [3]; pH 6.0) was 0%, the “% saturation transfer … Cδ2-H” value (MtATP-PRT [3]; pH 6.0) was 0% and the “% saturation transfer … Cε1-H” value (MtATP-PRT [3]; pH 6.0) was 0%. For the same compound, the “% saturation transfer … Cα-H” value (MtATP-PRT [3]; pH 6.5) was 0%, the “% saturation transfer … Cβ-H2” value (MtATP-PRT [3]; pH 6.5) was 0% and the “% saturation transfer … Cδ2-H” value (MtATP-PRT [3]; pH 6.5) was 0%. The “% saturation transfer … Cε1-H” value (MtATP-PRT [3]; pH 6.5) was 0%, the “% saturation transfer … Cα-H” value (MtATP-PRT [3]; pH 7.5) was 0% and the “% saturation transfer … Cβ-H2” value (MtATP-PRT [3]; pH 7.5) was 0%. The “% saturation transfer … Cδ2-H” value (MtATP-PRT [3]; pH 7.5) was 0%, the “% saturation transfer … Cε1-H” value (MtATP-PRT [3]; pH 7.5) was 0% and the “% saturation transfer … Cα-H” value (MtATP-PRT [3]; pH 8.0) was 0%. The “% saturation transfer … Cβ-H2” value (MtATP-PRT [3]; pH 8.0) was 0%, the “% saturation transfer … Cδ2-H” value (MtATP-PRT [3]; pH 8.0) was 36.9% and the “% saturation transfer … Cε1-H” value (MtATP-PRT [3]; pH 8.0) was 40.4%. The “% saturation transfer … Cα-H” value (MtATP-PRT [3]; pH 8.5) was 0%, the “% saturation transfer … Cβ-H2” value (MtATP-PRT [3]; pH 8.5) was 0% and the “% saturation transfer … Cδ2-H” value (MtATP-PRT [3]; pH 8.5) was 81.6%. The “% saturation transfer … Cε1-H” value (MtATP-PRT [3]; pH 8.5) was 88.2%, the “% saturation transfer … Cα-H” value (MtATP-PRT [3]; pH 9.0) was 0% and the “% saturation transfer … Cβ-H2” value (MtATP-PRT [3]; pH 9.0) was 0%. For the same compound, the “% saturation transfer … Cδ2-H” value (MtATP-PRT [3]; pH 9.0) was 100%, the “% saturation transfer … Cε1-H” value (MtATP-PRT [3]; pH 9.0) was 100% and the “pKa of the imidazole group” value ([4]; background statement) was ~6.0. For the same compound, the “pKa of the α-amino group” value ([4]; stated in discussion) was ~9, the Kd (MtATP-PRT [5]) was 27.9 ± 3.2 µM and the koff (MtATP-PRT [5]; pH 8.5, read-out: koff,L-histidine) was 0.95 ± 0.03 s⁻¹. For the same compound, the kon (MtATP-PRT [5]; pH 8.5, read-out: kon,L-histidine) was 4880 ± 717 M⁻¹ s⁻¹, the Ki (MtATP-PRT [6]) was 25.7 ± 12.8 µM and the IC50 (MtATP-PRT [6]; IC50,L-histidine, 50 mM Tris-HCl pH 8.5, 7 mM MgCl2, 200 mM KCl, 1.6 mM ATP, 0.8 mM PRPP, 25 °C) was 33.3 µM and 33 µM. It also gave a Hill number (MtATP-PRT [6]; IC50 curve, pH 8.5, 1.6 mM ATP, 0.8 mM PRPP) of 1.5, a Kii (MtATP-PRT [6]; pH 8.50 (Tris-HCl), varied ATP, 0.8 mM PRPP fixed, 25 °C) of 27.9 ± 1.9 µM and a Kii (MtATP-PRT [6]; pH 8.50, varied PRPP, 1.6 mM ATP fixed, 25 °C) of 23.5 ± 6.5 µM. The “nature of inhibition versus ATP (in words)” value (MtATP-PRT [6]; varied ATP, saturating PRPP, pH 8.5) was “linear and uncompetitive”, the “nature of inhibition versus PRPP (in words)” value (MtATP-PRT [6]; varied PRPP, saturating ATP, pH 8.5) was “linear and noncompetitive” and the Kii (MtATP-PRT [7]; pH 8.00, varied ATP) was 4 µM and 4.0 ± 0.4 µM. It also gave a Kii (MtATP-PRT [7]; pH 8.25, varied ATP) of 7.9 ± 1.5 µM, a Kii (MtATP-PRT [7]; pH 8.50 (pH series), varied ATP) of 28.3 ± 2.1 µM and a Kii (MtATP-PRT [7]; pH 8.75, varied ATP) of 26.8 ± 1.5 µM. The Kii (MtATP-PRT [7]; pH 9.00, varied ATP) was 50.4 ± 5.5 µM, the Kii (MtATP-PRT [7]; pH 9.25, varied ATP) was 109.4 ± 6.8 µM and the “influence of ligand on the hexameric oligomeric state of MtATP-PRT” value (MtATP-PRT [8]) was “not influenced”.

For `[Cl-].[Cl-].[Mg+2]` [MgCl2], the “Kact,Mg^2+” value (MtATP-PRT [1]; Table 1, saturating substrates, 200 mM KCl, 25 °C) was 1900 ± 600 µM and the “Apparent Kact for MgCl2” value (MtATP-PRT [1]; saturating concentrations of both substrates, 200 mM KCl) was 1.9 ± 0.6 mM.
